The source made the active and inactive calls. The calls are words filed in the database; no cut-off is given here.
Columns and labels:
[1] = molecular target: T1, Cannabinoid receptor 2 (Homo sapiens, UniProt P34972); test: Displacement of [3H]CP,55-940 from recombinant human CB2 receptor expressed in HEK293 EBNA cell membranes at 40 uM after 90 mins by microbeta scintillation counting method relative to control
In short: (§1)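 Competition binding with [³H]-CP55,940 on human CB₁R or CB₂R transfected into HEK293 EBNA cells; each compound screened once at 40 µM for percent displacement of radioligand.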

[2] = molecular target: T1, Cannabinoid receptor 2; test: Displacement of [3H]CP,55-940 from recombinant human CB2 receptor expressed in HEK293 EBNA cell membranes after 90 mins by microbeta scintillation counting method
[3] = molecular target: T2, Cannabinoid receptor 1 (Homo sapiens, UniProt P21554); test: Displacement of [3H]CP,55-940 from recombinant human CB1 receptor expressed in HEK293 EBNA cell membranes at 40 uM after 90 mins by microbeta scintillation counting method relative to control; in short: as §1
[4] = molecular target: T2, Cannabinoid receptor 1; test: Antagonist activity at human CB1 receptor expressed in CHO cell membranes assessed as reduction in GTPgammaS binding after 30 mins by microbeta counting method; assay type: functional, cell-based
[5] = molecular target: T2, Cannabinoid receptor 1; test: Displacement of [3H]CP,55-940 from recombinant human CB1 receptor expressed in HEK293 EBNA cell membranes after 90 mins by microbeta scintillation counting method
[6] = system: Mus musculus; test: Reversal of delta9-THC-induced analgesic effect in mouse assessed as reduction in delta9-THC-induced elevation in latency response at 2.5 mg/kg measured after 5 mins by hot plate test; assay type: organism-based; conditions: in vivo
In short: (§2)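 Hot-plate test in mice, read as latency to respond to the painful stimulus. Test agent at 2.5 mg/kg was given alone or with the cannabinoid agonist Δ9-THC at 5 mg/kg. […] 7-9 mice per group; means SEM; one-way ANOVA with Student-Newman-Keuls test.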

[7] = system: Mus musculus; test: Analgesic effect in mouse assessed as elevation in latency response at 1 mg/kg measured after 5 mins by hot plate test; assay type: functional, organism-based
[8] = system: Mus musculus; test: Analgesic effect in mouse assessed as elevation in latency response at 2.5 mg/kg measured after 5 mins by hot plate test; assay type: functional, organism-based; in short: as §2

T1 sequence (P34972 whole entry): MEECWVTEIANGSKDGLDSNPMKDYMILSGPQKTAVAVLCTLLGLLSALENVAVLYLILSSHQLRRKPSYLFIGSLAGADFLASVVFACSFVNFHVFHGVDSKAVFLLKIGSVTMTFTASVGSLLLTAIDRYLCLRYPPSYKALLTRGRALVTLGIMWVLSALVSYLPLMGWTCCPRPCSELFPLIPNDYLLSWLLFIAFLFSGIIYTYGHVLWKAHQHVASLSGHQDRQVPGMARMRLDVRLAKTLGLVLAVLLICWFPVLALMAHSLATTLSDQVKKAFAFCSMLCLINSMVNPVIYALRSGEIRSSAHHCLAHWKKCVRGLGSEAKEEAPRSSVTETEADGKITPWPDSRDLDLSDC
T2 sequence (P21554 whole entry): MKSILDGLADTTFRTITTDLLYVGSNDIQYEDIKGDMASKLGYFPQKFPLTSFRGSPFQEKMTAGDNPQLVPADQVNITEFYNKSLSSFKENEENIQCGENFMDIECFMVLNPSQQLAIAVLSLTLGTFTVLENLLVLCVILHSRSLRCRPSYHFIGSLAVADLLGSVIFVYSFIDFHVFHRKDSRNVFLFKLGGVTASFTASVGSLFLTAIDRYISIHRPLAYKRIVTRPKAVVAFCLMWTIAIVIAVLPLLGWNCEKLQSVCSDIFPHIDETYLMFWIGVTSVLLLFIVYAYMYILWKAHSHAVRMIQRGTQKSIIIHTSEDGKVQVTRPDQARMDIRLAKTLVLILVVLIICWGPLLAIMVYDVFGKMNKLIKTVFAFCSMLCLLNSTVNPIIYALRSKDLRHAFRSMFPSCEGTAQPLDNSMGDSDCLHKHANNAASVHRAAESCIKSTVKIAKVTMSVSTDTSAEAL

SMILES | Ki [2] | Ki [5] | inhibition [1] | Ki ([2]; read-out: Ki) | inhibition [3] | IC50 [4] | Ki ([5]; read-out: Ki) | Activity [6] | Activity [7] | Activity [8]
Cc1ccc(-c2cc(SNC3CC4CCC3(C)C4(C)C)nnc2-c2ccc(C)cc2)cc1 (centres undefined) |  |  | < 70% | > 40000 nM | > 70% | 249 nM | 44.6 nM |  |  | 
Cc1ccc(-c2cc(S(=O)(=O)NC3CCCCC3)nnc2-c2ccc(C)cc2)cc1 |  |  | < 70% | > 40000 nM | > 70% |  | 3600 nM |  |  | 
Cc1ccc(-c2cc(SNC3CC(C)CCC3C(C)C)nnc2-c2ccc(C)cc2)cc1 (centres undefined) |  |  | < 70% | > 40000 nM | > 70% |  | 708 nM |  |  | 
Cc1ccc(-c2cc(S(=O)(=O)NCC3CCC4CC3C4(C)C)nnc2-c2ccc(C)cc2)cc1 (centres undefined) |  |  | < 70% | > 40000 nM | > 70% |  | > 10000 nM |  |  | 
Cc1ccc(-c2cc(SNC3C4(C)CCC(C4)C3(C)C)nnc2-c2ccc(C)cc2)cc1 (centres undefined) |  |  | < 70% | > 40000 nM | > 70% |  | 247 nM |  |  | 
Cc1ccc(-c2cc(S(=O)(=O)NC3CC4CCC3(C)C4(C)C)nnc2-c2ccc(C)cc2)cc1 (centres undefined) |  |  | < 70% | > 40000 nM | > 70% |  | 1290 nM |  |  | 
Cc1ccc(Cn2nc(-c3ccc(C)cc3)cc(S(=O)(=O)NC3CCCCCC3)c2=O)cc1 |  |  | < 70% | 2550 nM | > 70% |  | 1190 nM | Toxic |  | 
Cc1ccc(-c2cc(SNCC3CCC4CC3C4(C)C)nnc2-c2ccc(C)cc2)cc1 (centres undefined) |  |  | < 70% | > 40000 nM | > 70% |  | 1250 nM |  |  | 
Cc1ccc(-c2cc(SNC3CCCC3)nnc2-c2ccc(C)cc2)cc1 |  |  | < 70% | > 40000 nM | > 70% |  | 724 nM |  |  | 
Cc1c(C(=O)NN2CCCCC2)nn(-c2ccc(Cl)cc2Cl)c1-c1ccc(Cl)cc1 |  |  |  |  |  |  |  |  | inactive | 
Cc1ccc(-c2cc(SNC3CCCCCC3)nnc2-c2ccc(C)cc2)cc1 |  |  | < 70% | > 40000 nM | > 70% |  | 609 nM |  |  | 
Cc1ccc(-c2cc(S(=O)(=O)NC3CC4CC(C3C)C4(C)C)nnc2-c2ccc(C)cc2)cc1 (centres undefined) |  |  | < 70% | > 40000 nM | > 70% | 550 nM | 73.2 nM |  |  | 
Cc1ccc(-c2cc(SNC3CCCCC3)nnc2-c2ccc(C)cc2)cc1 | Nd(Insoluble) | Nd(Insoluble) |  |  |  |  |  |  |  | 
Cc1ccc(-c2cc(S(=O)(=O)NC3CC(C)CCC3C(C)C)nnc2-c2ccc(C)cc2)cc1 (centres undefined) |  |  | < 70% | > 40000 nM | > 70% |  | > 10000 nM |  |  | 
Cc1ccc(-c2cc(SNCC34CC5CC(CC(C5)C3)C4)nnc2-c2ccc(C)cc2)cc1 |  |  | < 70% | > 40000 nM | > 70% |  | 857 nM |  |  | 
Cc1ccc(-c2cc(S(=O)(=O)NC3CCCC3)nnc2-c2ccc(C)cc2)cc1 |  |  | < 70% | > 40000 nM | > 70% |  | 1460 nM |  |  | 
Cc1ccc(Cn2nc(-c3ccc(C)cc3)cc(SNC3CCCCCC3)c2=O)cc1 |  |  | inactive | > 40000 nM | inactive |  | > 40000 nM |  |  | 
Cc1ccc(-c2cc(SNCCN3CCOCC3)nnc2-c2ccc(C)cc2)cc1 |  |  | < 70% | > 40000 nM | > 70% |  |  |  |  | 
Cc1ccc(-c2cc(SNC3CC4CC(C3C)C4(C)C)nnc2-c2ccc(C)cc2)cc1 (centres undefined) |  |  | < 70% | > 40000 nM | > 70% | 182 nM | 75.5 nM |  |  | inactive
Cc1ccc(-c2cc(S(=O)(=O)NC3CCCCCC3)nnc2-c2ccc(C)cc2)cc1 |  |  | < 70% | > 40000 nM | > 70% |  | 800 nM |  |  | 

Reference: ChEMBL document CHEMBL4184183, “Novel sulfenamides and sulfonamides based on pyridazinone and pyridazine scaffolds as CB1 receptor ligand antagonists” (Bioorg Med Chem, 2018)
